Ki, Activity and viability data for 13 compounds are collected here from ChEMBL document CHEMBL4196237, “Heterocoumarins Are Selective Carbonic Anhydrase IX and XII Inhibitors with Cytotoxic Effects against Cancer Cells Lines” (ACS Med Chem Lett, 2018).

In one assay the target is Carbonic anhydrase 9 (Homo sapiens, UniProt Q16790). The assay is described as follows: Inhibition of recombinant human carbonic anhydrase 9 incubated 15 mins prior to testing by CO2 hydration based stopped-flow assay.
The target in the next assay is Carbonic anhydrase 1 (Homo sapiens, UniProt P00915). The assay is described as follows: Inhibition of recombinant human carbonic anhydrase 1 incubated 6 h prior to testing by CO2 hydration based stopped-flow assay.
For a further assay, the target named is Carbonic anhydrase 2 (Homo sapiens, UniProt P00918). The assay is described as follows: Inhibition of recombinant human carbonic anhydrase 2 incubated 6 h prior to testing by CO2 hydration based stopped-flow assay.
For assay [1], the target named is T1, Carbonic anhydrase 12 (Homo sapiens, UniProt O43570). Briefly: Inhibition of recombinant human carbonic anhydrase 12 incubated 6 h prior to testing by CO2 hydration based stopped-flow assay.
The subject of assay [2] is PC-3. The assay is described as follows: Cytotoxicity against human PC3 cells assessed as reduction in cell viability at 1 to 300 uM after 48 hrs under normoxic conditions by MTT assay. The class given is functional, cell-based. An outline of the steps: (§1)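 PC3 human prostate cancer cells incubated 48 h with compound at a range of concentrations, under normoxia or under hypoxia (1% O2). Viability is expressed relative to control, with significance tested against control at p < 0.05, 0.01 and 0.001.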
Background: Tetrazolium dyes change colour on reduction, which living cells bring about.

Assay [3] deals with PC-3. The assay is described as follows: Cytotoxicity against human PC3 cells assessed as reduction in cell viability at 1 to 300 uM after 48 hrs under hypoxic conditions by MTT assay. The class given is functional, cell-based. An outline of the steps:
as §1

Assay [4] has as its system MDA-MB-231. The assay is described as follows: Cytotoxicity against human MDA-MB-231 cells assessed as reduction in cell viability at 1 to 300 uM after 48 hrs under normoxic conditions by MTT assay. It is filed as functional, cell-based.
The subject of assay [5] is MDA-MB-231. Briefly: Cytotoxicity against human MDA-MB-231 cells assessed as reduction in cell viability at 1 to 300 uM after 48 hrs under hypoxic conditions by MTT assay. It is filed as functional, cell-based.
In assay [6] the target is T1, Carbonic anhydrase 12. Briefly: Inhibition of recombinant human carbonic anhydrase 12 incubated 15 mins prior to testing by CO2 hydration based stopped-flow assay.
The subject of assay [7] is PC-3. Briefly: Cytotoxicity against human PC3 cells assessed as cell viability at 30 uM after 48 hrs under normoxic conditions by MTT assay relative to control. It is filed as functional. As to conditions: PC-3, 48 h, read-out: Activity. An outline of the steps:
as §1

Assay [8] concerns PC-3. Briefly: Cytotoxicity against human PC3 cells assessed as cell viability at higher concentration after 48 hrs under normoxic conditions by MTT assay relative to control. It is filed as functional. The gist of the method: as §1
Assay [9] has as its system PC-3. Briefly: Cytotoxicity against human PC3 cells assessed as cell viability at 30 uM after 48 hrs under hypoxic conditions by MTT assay relative to control. The class given is functional. As to conditions: PC-3, 48 h, read-out: Activity. An outline of the steps:
as §1

Assay [10] concerns PC-3. The assay is described as follows: Cytotoxicity against human PC3 cells assessed as cell viability at 100 to 300 uM after 48 hrs under hypoxic conditions by MTT assay relative to control. It is filed as functional. The gist of the method: as §1
Assay [11] deals with MDA-MB-231. The assay is described as follows: Cytotoxicity against human MDA-MB-231 cells assessed as reduction in cell viability at 300 uM after 48 hrs under hypoxic conditions by MTT assay relative to control. The class given is functional.
The subject of assay [12] is MDA-MB-231. The assay is described as follows: Cytotoxicity against human MDA-MB-231 cells assessed as reduction in cell viability at 30 uM after 48 hrs under normoxic conditions by MTT assay relative to control. The class given is functional.
The test system of assay [13] is PC-3. Briefly: Cytotoxicity against human PC3 cells assessed as cell viability at 300 uM after 48 hrs under normoxic conditions by MTT assay relative to control. It is filed as functional. The conditions noted are these: PC-3, 48 h, read-out: Activity. The gist of the method:
as §1

The test system of assay [14] is PC-3. Briefly: Cytotoxicity against human PC3 cells assessed as cell viability at 300 uM after 48 hrs under hypoxic conditions by MTT assay relative to control. It is filed as functional. As to conditions: PC-3, 48 h, read-out: Activity. The gist of the method: as §1
Assay [15] concerns MDA-MB-231. The assay is described as follows: Cytotoxicity against human MDA-MB-231 cells assessed as reduction in cell viability at 300 uM after 48 hrs under normoxic conditions by MTT assay relative to control. The class given is functional.
The subject of assay [16] is MDA-MB-231. Briefly: Cytotoxicity against human MDA-MB-231 cells assessed as reduction in cell viability at 30 uM after 48 hrs under hypoxic conditions by MTT assay relative to control. The class given is functional.

Activity calls are given as the source filed them. No cut-off for these calls is given here. A value given as a limit tells only on which side of the number the result lay.

T1 sequence (O43570 whole entry): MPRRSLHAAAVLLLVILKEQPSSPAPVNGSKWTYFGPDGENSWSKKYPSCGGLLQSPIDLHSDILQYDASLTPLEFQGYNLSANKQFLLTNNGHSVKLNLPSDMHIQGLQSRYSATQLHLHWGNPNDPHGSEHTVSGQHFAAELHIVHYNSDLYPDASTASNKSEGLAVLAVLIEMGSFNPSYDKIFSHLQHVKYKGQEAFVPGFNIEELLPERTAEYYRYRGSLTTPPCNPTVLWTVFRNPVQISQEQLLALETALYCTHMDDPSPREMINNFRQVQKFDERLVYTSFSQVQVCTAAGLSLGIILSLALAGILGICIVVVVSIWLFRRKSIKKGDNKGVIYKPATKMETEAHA
Carbonic anhydrase 1, sequence (P00915 whole entry): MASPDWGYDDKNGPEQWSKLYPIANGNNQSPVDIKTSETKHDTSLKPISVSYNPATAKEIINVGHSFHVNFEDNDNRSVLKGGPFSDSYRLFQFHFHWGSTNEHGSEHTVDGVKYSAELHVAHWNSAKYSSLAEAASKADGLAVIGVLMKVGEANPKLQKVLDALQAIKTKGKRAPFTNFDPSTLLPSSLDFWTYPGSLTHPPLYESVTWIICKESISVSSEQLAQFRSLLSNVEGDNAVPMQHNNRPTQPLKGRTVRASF

On to `Cn1c(=O)ccc2ccccc21`, for which the Ki at Carbonic anhydrase 9 was 44.6 nM; on Carbonic anhydrase 1, over 10000 nM; on Carbonic anhydrase 2, over 10000 nM; on Carbonic anhydrase 12 [1] it was 83.5 nM.

As to `O=c1ccc2cccc(Cl)c2[nH]1`, the Ki on Carbonic anhydrase 9 is 23 nM; at Carbonic anhydrase 1 it was over 10000 nM; at Carbonic anhydrase 2, over 10000 nM.

For `[Se]=c1ccc2ccccc2[nH]1`, the inhibitory constant (Ki) at Carbonic anhydrase 9 is 54.4 nM; on Carbonic anhydrase 1, over 10000 nM; on Carbonic anhydrase 2 it was over 10000 nM. The result in the assay on PC-3 [2], in the assay with PC-3 [3], in the assay on MDA-MB-231 [4] and in the assay on MDA-MB-231 [5] was inactive.

With `O=c1ccc2cccc(Br)c2[nH]1`, the figures for the Ki on Carbonic anhydrase 9, on Carbonic anhydrase 1 and on Carbonic anhydrase 2 were 23.4 nM, over 10000 nM and over 10000 nM, respectively.

Consider `Oc1ccc2ccccc2n1`, for which the Ki at Carbonic anhydrase 1 and at Carbonic anhydrase 2 was over 10000 nM in each case.

Regarding `O=c1ccc2cccc(F)c2[nH]1`, the Ki is 58.8 nM on Carbonic anhydrase 9, over 10000 nM on Carbonic anhydrase 1 and over 10000 nM on Carbonic anhydrase 2.

`O=c1ccc2ccccc2[te]1`: the inhibition constant (Ki) on Carbonic anhydrase 9 is 59 nM; on Carbonic anhydrase 12 [6] it was 8.2 nM; at Carbonic anhydrase 1, over 10000 nM; at Carbonic anhydrase 2, over 10000 nM. The viability at 30 µM stood at 54% with PC-3 [7] and 71% in the assay with PC-3 [9]. Also, the Activity with PC-3 [8] is listed as 19%; with PC-3 [10] it was 38%; in the assay on MDA-MB-231 [11] it was 22%; in the assay with MDA-MB-231 [12], 15.9%.

Take `S=c1ccc2ccccc2[se]1`: the Ki on Carbonic anhydrase 9 was 39.5 nM; at Carbonic anhydrase 1, over 10000 nM; on Carbonic anhydrase 2 it was over 10000 nM.

Turning to `Cc1ccc2[nH]c(=O)ccc2c1`, the Ki was 123 nM on Carbonic anhydrase 9, over 10000 nM on Carbonic anhydrase 1 and over 10000 nM on Carbonic anhydrase 2.

For the compound `Cc1ccc2[se]c(=S)ccc2c1`, the Ki is 59.9 nM on Carbonic anhydrase 9, over 10000 nM at Carbonic anhydrase 1 and over 10000 nM at Carbonic anhydrase 2. Also, the viability at 30 µM in the assay on PC-3 [7] was determined as 51%; in the assay with PC-3 [9], 79%. Besides, the outcome in the assay with MDA-MB-231 [5] was inactive. Besides, in the assay on MDA-MB-231 [12], the Activity is on record as 61%.

`Cn1c(=[Se])ccc2ccccc21`: the Ki was 172 nM at Carbonic anhydrase 9, 86.4 nM at Carbonic anhydrase 12 [6], over 10000 nM at Carbonic anhydrase 1 and over 10000 nM on Carbonic anhydrase 2.

Regarding `O=c1ccc2ccccc2[se]1`, the Ki on Carbonic anhydrase 9 is 26.3 nM; on Carbonic anhydrase 1, over 10000 nM; at Carbonic anhydrase 2, over 10000 nM. Also, the viability at 300 µM in the assay with PC-3 [13] and in the assay on PC-3 [14] was 68% throughout. The values for the Activity with MDA-MB-231 [15], in the assay with MDA-MB-231 [16] and in the assay with MDA-MB-231 [11] were 28%, over 50% and 90%, respectively.

As for `Cc1ccc2[se]c(=O)ccc2c1`, the Ki on Carbonic anhydrase 9 was 56.1 nM; at Carbonic anhydrase 12 [6] it was 7.6 nM; on Carbonic anhydrase 1, over 10000 nM; at Carbonic anhydrase 2, over 10000 nM.

The term Ki denotes a dissociation constant, usually derived from enzyme kinetics or from competition with a known ligand.
